Sampled rows, rich in hits. Any-hit rate of the full collection: about 2.6%.
SENP6 inh = inhibitors of human SENP6 protease. Q9GZR1. Recombinant SENP6 catalytic domain, aminoluciferin luminescence. inhibition, % at 10 µM. 330,000 tested, 1.8% active. AID 2599;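 active = inhibition above about 50% at the single tested dose, limit read from the data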;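 note: plate controls were DMSO wells with enzyme for no effect and DMSO wells lacking enzyme for full effect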
SENP7 inh = inhibitors of human SENP7 protease | Q9BQF6 | recombinant SENP7, Z-RLRGG-aminoluciferin luminescence, 40 min | inhibition, % at 5 µM | 330,000 tested, 1.5% active;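 active = inhibition above about 50% at the single test dose, limit read from the data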;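 note: plate controls were DMSO with enzyme for no effect and no enzyme buffer wells for full effect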
Target sequence (Q9BQF6 706-1050 limits assumed): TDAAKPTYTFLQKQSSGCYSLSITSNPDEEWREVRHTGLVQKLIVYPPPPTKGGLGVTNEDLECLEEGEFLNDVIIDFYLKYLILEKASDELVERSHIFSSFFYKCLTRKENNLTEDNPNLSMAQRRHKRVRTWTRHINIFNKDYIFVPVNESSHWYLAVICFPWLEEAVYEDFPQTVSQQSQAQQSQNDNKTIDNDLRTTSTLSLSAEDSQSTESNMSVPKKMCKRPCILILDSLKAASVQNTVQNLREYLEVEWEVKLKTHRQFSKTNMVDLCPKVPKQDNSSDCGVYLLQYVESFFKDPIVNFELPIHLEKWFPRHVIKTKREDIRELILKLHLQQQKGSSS
SENP8 block-1 = inhibitors of human SENP8 protease; 330,000 tested, 1.2% active; inhibition, % at 10 µM; AID 2540; purified SENP8, Z-RLRGG-aminoluciferin cleavage, luminescence; Q96LD8; in the data active = inhibition above about 50%
SENP8 block-2 = blocks human SENP8 cleavage of Nedd8 substrate; 360,000 tested, 0.64% active; Q96LD8; inhibition, % at 20 µM; recombinant SENP8, Nedd8 substrate fluorescence; in the data active = inhibition mostly above about 40%, no sharp cut-off; inactive = mostly below about 27%
Platelet DG rel = modulates dense granule release in human platelets; human platelet-rich plasma, SFLLRN dense granule ATP release, luminescence; inhibition, %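 (compounds screened at 7.5 µM in platelet-rich plasma)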; 300,000 tested, 0.22% active; AID 1663;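 active = mean replicate score, as percent of positive control, at or above 50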
SENP1 inh = inhibitors of human SENP1 SUMO protease catalytic domain; 360,000 tested, 0.21% active; AID 624204; inhibition, % at 10 µM; recombinant SENP1 catalytic domain, CyPet-SUMO1-YPet FRET cleavage;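 active = inhibition at least 30% at 10 µM, raw YFP signal under a set limit, fluorescence ratio 0.5 to 1.5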;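 note: 0% = enzyme with DMSO and 100% = no enzyme wells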
Target sequence (Q9P0U3 419-644 limits assumed): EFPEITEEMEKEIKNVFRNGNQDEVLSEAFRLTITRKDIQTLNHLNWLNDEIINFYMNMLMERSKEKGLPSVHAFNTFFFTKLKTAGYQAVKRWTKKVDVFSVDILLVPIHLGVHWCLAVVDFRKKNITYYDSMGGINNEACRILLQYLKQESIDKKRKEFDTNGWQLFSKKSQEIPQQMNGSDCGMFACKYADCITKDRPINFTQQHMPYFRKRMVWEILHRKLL
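Compound: 10 µM single point, 0.5% DMSO; Test system: hSENP1 catalytic domain, recombinant; Timing: 50 min reaction at room temperature; Technique: FRET, CFP and YFP emission; Control set: no-enzyme wells low, DMSO-plus-enzyme wells high control.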
SENP8 confirm = confirmation of human SENP8 protease inhibitors; Recombinant SENP8, Z-RLRGG-aminoluciferin luminescence, 60 min; 6,200 tested, 40% active; inhibition, % at 12.5 µM; shares compounds with SENP7 inh;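 active = mean inhibition across replicates above about 50%, limit read from the data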
SENP6 conf = confirmation of human SENP6 protease inhibitors; shares compounds with SENP7 inh; recombinant SENP6, Z-RLRGG-aminoluciferin luminescence; inhibition, % at 12.5 µM; 6,200 tested, 58% active
SENP7 confirm = confirmation of human SENP7 protease inhibitors; shares compounds with SENP7 inh; inhibition, % at 12.5 µM; recombinant SENP7, Z-RLRGG-aminoluciferin luminescence, 40 min; 6,200 tested, 69% active
Casp3 select = selectivity test for SENP inhibitors: human caspase-3 inhibition; inhibition, % at 12.5 µM; purified caspase-3, Z-DEVD-aminoluciferin luminescence, 60 min; shares compounds with SENP7 inh; 6,200 tested, 60% active;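 active = mean inhibition above about 50%, limit read from the data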;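 note: plate controls were enzyme with DMSO for no effect and wells without caspase-3 for full effect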
Luc interf = luminescence interference (SENP counter-screen) | Pre-incubated SENP8/Z-RLRGG-aminoluciferin, luciferase luminescence interference | inhibition, % at 12.5 µM | shares compounds with SENP7 inh | 6,200 tested, 39% active | AID 488919;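 active = mean inhibition above about 50% when retested at one dose, limit read from the data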;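 note: plate controls were DMSO wells with completed reaction for no effect and substrate without enzyme for full effect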
An asterisk follows results filed as active.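 Rule for the calls, unless noted: active = mean inhibition above about 50% in the one-dose retest (limit read from the data); inactive = the rest.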

Cc1cc(-c2nc3cccnc3s2)ccc1NS(=O)(=O)c1cccs1 was read as SENP6 inh 95*, SENP7 inh 74*, SENP8 block-1 91*, SENP8 block-2 -396, Platelet DG rel 1, SENP1 inh -29, SENP8 confirm 89*, SENP6 conf 92*, SENP7 confirm 98*, Casp3 select 86* and Luc interf 55*.
For Nc1c(Br)cc(Br)c2c1C(=O)c1c(cccc1S(=O)(=O)O)C2=O the results were SENP8 block-2 18 and SENP1 inh 11.
For O=C(Nc1cnc2sccn2c1=O)c1ccc(Cl)cc1Cl the results were SENP6 inh 29, SENP7 inh 56*, SENP8 block-1 -9, SENP8 block-2 -23, Platelet DG rel -8, SENP1 inh -1, SENP8 confirm 14, SENP6 conf 13, SENP7 confirm 35, Casp3 select 53* and Luc interf 16.
Screening Cc1ccc(/C=N/NC(=O)c2ccc(C(=O)N/N=C/c3ccc(C)s3)o2)s1 returned SENP6 inh -22, SENP7 inh -3, SENP8 block-1 -4, SENP8 block-2 inactive, Platelet DG rel -2 and SENP1 inh -21.
For COc1cccc(NC(=O)COc2ccccc2C(N)=O)c1 the results were SENP6 inh 65*, SENP7 inh 39, SENP8 block-1 38, SENP8 block-2 14, Platelet DG rel 1, SENP1 inh 2, SENP8 confirm 30, SENP6 conf 27, SENP7 confirm 71*, Casp3 select 75* and Luc interf 52*.
`Fc1ccc2nc(Nc3nc4cc5c(cc4s3)OCO5)sc2c1` gave SENP6 inh -23, SENP7 inh 5, SENP8 block-1 -17, SENP8 block-2 -395, Platelet DG rel 3 and SENP1 inh -18.
Cc1ccccc1Nc1nnc(SCC2CCCCO2)s1 (centres undefined) was read as SENP6 inh 90*, SENP7 inh 87*, SENP8 block-1 77*, SENP8 block-2 8, Platelet DG rel -1, SENP1 inh 1, SENP8 confirm 81*, SENP6 conf 82*, SENP7 confirm 97*, Casp3 select 88* and Luc interf 77*.
For Cc1c(N=Cc2c(O)n(C)c(=O)c3ccccc23)c(=O)n(-c2ccccc2)n1C the results were SENP6 inh 52*, SENP7 inh 41, SENP8 block-1 10, SENP8 block-2 -48, Platelet DG rel 0, SENP1 inh -32, SENP8 confirm -19, SENP6 conf -9, SENP7 confirm -1, Casp3 select 0 and Luc interf -5.
Screening CCn1nccc1C(=O)Nc1ccc(Cl)cn1 returned SENP6 inh 74*, SENP7 inh 63*, SENP8 block-1 35, SENP8 block-2 31, Platelet DG rel 13, SENP1 inh 1, SENP8 confirm 34, SENP6 conf 37, SENP7 confirm 80*, Casp3 select 40 and Luc interf 64*.
OCCC1CN(Cc2ccccc2-c2ccco2)CCN1C1CCCC1 (centres undefined) was read as SENP6 inh -15, SENP7 inh -4, SENP8 block-1 -2, SENP8 block-2 1, Platelet DG rel -3 and SENP1 inh -6.
O=C(/C=C/c1ccc(Br)cc1)c1ccco1 was read as SENP6 inh -9, SENP7 inh -8, SENP8 block-1 -14, SENP8 block-2 17, Platelet DG rel 1 and SENP1 inh 0.
`Cc1ccc(C(=O)O/N=C2\CCCc3ccccc32)cc1` gave SENP6 inh 97*, SENP7 inh 97*, SENP8 block-1 90*, SENP8 block-2 12, Platelet DG rel 14, SENP1 inh 5, SENP8 confirm 72*, SENP6 conf 98*, SENP7 confirm 103*, Casp3 select 85* and Luc interf 12.
For O=C1C(NS(=O)(=O)c2ccccc2)=C(N2CCN(c3ccc(F)cc3)CC2)C(=O)c2ccccc21 the results were SENP6 inh 10, SENP7 inh 8, SENP8 block-1 -1, SENP8 block-2 36, Platelet DG rel 5 and SENP1 inh -2.
For CCc1nnc(NC(=O)c2cc(-c3ccccc3)nn2-c2ccccc2)s1 the results were SENP6 inh -19, SENP7 inh 99*, SENP8 block-1 0, SENP8 block-2 3, Platelet DG rel -5, SENP1 inh 1, SENP8 confirm -20, SENP6 conf -12, SENP7 confirm -15, Casp3 select 1 and Luc interf -7.
For Cc1ccn(-c2ccc(NC(=O)c3cccs3)cc2)n1 the results were SENP6 inh 85*, SENP7 inh 80*, SENP8 block-1 74*, SENP8 block-2 5, Platelet DG rel 18, SENP1 inh 0, SENP8 confirm 78*, SENP6 conf 76*, SENP7 confirm 94*, Casp3 select 88* and Luc interf 82*.
For COc1ccc(-n2cc(C(=O)c3ccccc3O)cn2)cc1 the results were SENP6 inh 95*, SENP7 inh 100*, SENP8 block-1 94*, SENP8 block-2 -167, Platelet DG rel 23, SENP1 inh 2, SENP8 confirm 96*, SENP6 conf 98*, SENP7 confirm 102*, Casp3 select 96* and Luc interf 95*.
For CCN1CCN(S(=O)(=O)c2c[nH]c(C(=O)OC)c2)CC1 the results were SENP6 inh 15, SENP7 inh -5, SENP8 block-1 5, SENP8 block-2 6, Platelet DG rel 2 and SENP1 inh -2.
Screening CC(C)(C)[C@H]1COC(=O)[C@@H](Cc2ccc(F)cc2)CC/C=C/C[C@@H](CC(=O)N[C@H](CO)Cc2ccccc2)C(=O)N1 returned SENP6 inh -9, SENP7 inh 6, SENP8 block-1 -1, SENP8 block-2 8 and SENP1 inh 3.
Screening CCCCc1ccc(-c2nc(-c3ccncc3)no2)cc1 returned SENP6 inh 21, SENP7 inh 90*, SENP8 block-1 83*, SENP8 block-2 0, Platelet DG rel -9, SENP1 inh 2, SENP8 confirm 11, SENP6 conf 11, SENP7 confirm 9, Casp3 select -5 and Luc interf 2.

Compound activity deposited in PubChem BioAssay by several laboratories.
